Publication PMC10663723 (RSC Advances, 2023)
In brackets after ≈: the same amount, converted by molar mass.

Columns and labels:
[1] = MTT cell viability assay, HFF cells; assay type: cell-based; details: human, HFF cells (non-cancer human foreskin fibroblasts)
Method in brief: (§1)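 Cells plated at 10000/well in DMEM with 10% FBS and incubated 20 h at 37 °C, 5% CO2. Test compound (20 mg mL−1 DMSO stock, diluted in medium) was applied at 0.1–100 μg mL−1 for 48 h; 0.5% final DMSO served as vehicle control. MTT (0.5 mg mL−1) was added for 4 h at 37 °C in the dark, formazan was dissolved in DMSO, and absorbance was read at 570 nm.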

[2] = system: cervical cancer cells (HeLa); assay: MTT cell viability assay, HeLa cells; assay type: cell-based; details: Homo sapiens, 48 h, read-out: EC50, HeLa
Method in brief: as §1

[3] = system: triple-negative breast cancer cells (MDA-MB-231); assay: MTT cell viability assay, MDA-MB-231 cells; assay type: cell-based, human; details: CC50 HFF / EC50 MDA-MB-231
Method in brief: as §1

lung cancer cells (A549) = assay: MTT cell viability assay, A549 cells; assay type: cell-based, human
Method in brief: as §1

COc1cccc2c1C(=O)c1c(O)c3c(c(O)c1C2=O)C[C@@](O)(C(=O)CO)C[C@@H]3O[C@H]1C[C@H](N)[C@H](O)[C@H](C)O1 [doxorubicin]
CC50 at 48 h [1]: 8.96 µg/mL (≈ 16.5 µM) | EC50 [2]: 1.69 µg/mL (≈ 3.11 µM) | SI (selectivity index) MDA-MB-231 with respect to HFF cells [3]: 2.73 | SI (selectivity index) A549 with respect to HFF cells (lung cancer cells (A549); CC50 HFF / EC50 A549): 2.83 | EC50 (lung cancer cells (A549); Homo sapiens, A549, 48 h, read-out: EC50, A549): 2.68 µg/mL (≈ 4.93 µM)
